Results gathered from unrelated publications.
Each line is one published result; the experiments were not run side by side. ≈ marks a conversion by molar mass, not a printed value.

| SMILES | organism | assay | test system | conditions | quantity | value |
| --- | --- | --- | --- | --- | --- | --- |
| CCCCCCCCCCCCCC(O)CC(O)CO (stereo not shown) | Mycobacterium intracellulare | microbial growth, resazurin | ATCC23068 | – | IC50 | > 200 µg/mL |
| CCn1c(-c2nonc2N)nc2c(C#CC(C)(C)O)ncc(OC3CCNCC3)c21 | Plasmodium berghei | parasite growth, luciferase | human | liver stage | IC50 | 7300 nM |
| O=C(O)Cc1cccc(Oc2ccc(-c3noc(-c4ccc(O)cc4)n3)cc2)c1 | Enterococcus faecium | microbial growth, broth dilution | – | 24 h | MIC | > 32 µg/mL |
| NS(=O)(=O)c1ccc(NC=C2C(=O)Nc3ccc4ncsc4c32)cc1 | Trypanosoma brucei | parasite growth | – | – | EC50 | 12600 nM |
| C[C@@H]1[C@H](O)[C@@H](C)/C=C/C=C/C=C/C=C/C=C/C=C/C=C/[C@H](O[C@@H]2O[C@H](C)[C@@H](O)[C@H](N)[C@@H]2O)C[C@@H]2O[C@](O)(C[C@@H](O)C[C@@H](O)[C@H](O)CC[C@@H](O)C[C@@H](O)CC(=O)O[C@H]1C)C[C@H](O)[C@H]2C(=O)O | Candida albicans | microbial killing | ATCC90028 | – | MFC | 1.35 µM (≈ 1.25 µg/mL) |
| C=CCCCCCCCCCCCC(O)CC(O)CO (stereo not shown) | Mycobacterium intracellulare | microbial growth, resazurin | ATCC23068 | – | IC50 | > 200 µg/mL |
| N#Cc1ccc(/C=C/c2nc3ccncc3c(=O)n2-c2cccc(C(=O)O)c2)cc1 | Enterococcus faecium | microbial growth, broth dilution | NCTC7171 | – | MIC | > 128 µg/mL |
| O=C(O)c1cn(C2CC2)c2cc(N3CCNCC3)c(F)cc2c1=O | Mycobacterium intracellulare | microbial growth | ATCC23068 | – | IC50 | 0.3 µg/mL |
| Cl.NCc1ccccc1Oc1ccc(-c2noc(-c3ccc(O)cc3)n2)cc1 | Enterococcus faecium | microbial growth, broth dilution | – | 24 h | MIC | 8 µg/mL |
| CNC(=O)c1cc(Oc2ccc(NC(=O)Nc3ccc(Cl)c(C(F)(F)F)c3)cc2)ccn1 | Plasmodium berghei | parasite growth, luciferase | human | liver stage | IC50 | 1400 nM |
| Cl.NCCc1ccccc1Oc1ccc(-c2noc(-c3ccc(O)cc3)n2)cc1 | Enterococcus faecium | microbial growth, broth dilution | – | 24 h | MIC | 8 µg/mL |
| Cc1ccc2c(-c3ccnc(Nc4ccccc4)n3)c(-c3ccc(F)cc3)nn2n1 | Plasmodium berghei | parasite growth, luciferase | human | liver stage | IC50 | 5500 nM |
| CC(=O)NCc1cccc(-n2c(/C=C/c3ccc(C#N)cc3)nc3ccccc3c2=O)c1 | Enterococcus faecium | microbial growth, broth dilution | NCTC7171 | – | MIC | > 128 µg/mL |
| CCN(Cc1cnc2nc(N)nc(N)c2n1)c1ccc(C(=O)N2CCC(C(=O)OC)CC2)cc1 | Trypanosoma brucei | parasite growth, resazurin | – | 10 µM, 72 h | inhibition | 31% |
| CC(CN)c1ccc(Oc2ccc(-c3noc(-c4ccc(O)cc4)n3)cc2)cc1.Cl (racemic) | Enterococcus faecium | microbial growth, broth dilution | – | 24 h | MIC | 4 µg/mL |
| O=C(Nc1ccccc1-c1ccc(F)c(F)c1)c1nccnc1C(F)(F)F | Monilinia fructicola | microbial growth | – | – | EC50 | 0.11 µg/mL |
| Cl.Oc1ccc(-c2nc(-c3ccc(Oc4ccc5c(c4)CNCC5)cc3)no2)cc1 | Enterococcus faecium | microbial growth, broth dilution | – | 24 h | MIC | 4 µg/mL |
| N#Cc1ccc(/C=C/c2nc3ccccc3c(=O)n2-c2cccc(CC(=O)O)c2)cc1 | Enterococcus faecium | microbial growth, broth dilution | NCTC7171 | – | MIC | > 128 µg/mL |
| CCCCCCCCCC(=O)N[C@@H](Cc1c[nH]c2ccccc12)C(=O)N[C@H](CC(N)=O)C(=O)N[C@@H](CC(=O)O)C(=O)N[C@@H]1C(=O)NCC(=O)N[C@@H](CCCN)C(=O)N[C@@H](CC(=O)O)C(=O)N[C@H](C)C(=O)N[C@@H](CC(=O)O)C(=O)NCC(=O)N[C@H](CO)C(=O)N[C@@H]([C@H](C)CC(=O)O)C(=O)N[C@@H](CC(=O)c2ccccc2N)C(=O)O[C@@H]1C | Enterococcus faecium | microbial growth, broth dilution | – | 24 h | MIC | 2 µg/mL (≈ 1.23 µM) |

| SMILES | organism | assay | test system | conditions | quantity | value |
| --- | --- | --- | --- | --- | --- | --- |
| C#CCCCCCCCCCCCC(O)CC(O)CO (stereo not shown) | Mycobacterium intracellulare | microbial growth, resazurin | ATCC23068 | – | IC50 | > 200 µg/mL |
| O=c1c2cnccc2nc(/C=C/c2ccc(F)cc2)n1-c1cccc(O)c1 | Enterococcus faecium | microbial growth, broth dilution | NCTC7171 | – | MIC | > 128 µg/mL |
| CN(c1ccc(NC(=O)Nc2c(Cl)cccc2Cl)cc1)c1ccnc(Nc2cccc(CS(C)(=O)=O)c2)n1 | Trypanosoma brucei | parasite growth | – | – | EC50 | 7940 nM |
| CC(=O)Nc1cccc(-n2c(/C=C/c3ccc(F)cc3)nc3ccccc3c2=O)c1 | Enterococcus faecium | microbial growth, broth dilution | NCTC7171 | – | MIC | > 128 µg/mL |
| O=S(=O)(CCOCc1ccc(-c2ccc3ncnc(Nc4ccc(OCc5cccc(F)c5)c(Cl)c4)c3c2)o1)c1ccccc1 | Trypanosoma brucei | parasite growth | – | – | EC50 | 1580 nM |
| O=C(O)c1cn(C2CC2)c2cc(N3CCNCC3)c(F)cc2c1=O | Mycobacterium intracellulare | microbial growth, resazurin | ATCC23068 | – | IC50 | 0.48 µg/mL |
| CS(=O)(=O)CCNCc1nc(-c2ccc3ncnc(Nc4ccc(OCc5cccc(C(F)(F)F)c5)cc4)c3c2)cs1 | Trypanosoma brucei | parasite growth | – | – | EC50 | 3160 nM |
| C[C@@H]1[C@H](O)[C@@H](C)/C=C/C=C/C=C/C=C/C=C/C=C/C=C/[C@H](O[C@@H]2O[C@H](C)[C@@H](O)[C@H](N)[C@@H]2O)C[C@@H]2O[C@](O)(C[C@@H](O)C[C@@H](O)[C@H](O)CC[C@@H](O)C[C@@H](O)CC(=O)O[C@H]1C)C[C@H](O)[C@H]2C(=O)O | Candida albicans | microbial growth, broth dilution | ATCC90028 | – | IC50 | 0.27 µg/mL |
| COc1cc(C=NNc2ncnc3c2cnn3-c2ccccc2)ccc1O | Trypanosoma brucei | parasite growth | – | – | EC50 | 1580 nM |
| Cl.NCc1ccc(Oc2ccc(-c3noc(-c4ccc(O)cc4)n3)cc2)cc1 | Enterococcus faecium | microbial growth, broth dilution | – | 24 h | MIC | 4 µg/mL |
| N#CCNC(=O)c1ccc(-c2ccnc(Nc3ccc(N4CCOCC4)cc3)n2)cc1 | Plasmodium berghei | parasite growth, luciferase | human | liver stage | IC50 | 550 nM |
| NS(=O)(=O)c1ccc(N/N=C2\C(=O)Nc3ccc4ncccc4c32)cc1 | Trypanosoma brucei | parasite growth | – | – | EC50 | 79.4 nM |
| COc1ncccc1CNc1cccc(-n2c(/C=C/c3ccc(C#N)cc3)nc3ccccc3c2=O)c1 | Enterococcus faecium | microbial growth, broth dilution | NCTC7171 | – | MIC | > 128 µg/mL |
| COC(=O)c1ccc2c(c1)C(=Cc1cc(Br)c(O)c(Br)c1)C(=O)N2 | Plasmodium berghei | parasite growth, luciferase | human | liver stage | IC50 | 6700 nM |
| CS(=O)(=O)CCNCc1ccc(-c2ccc3ncnc(Nc4ccc(OCc5cccc(C(F)(F)F)c5)cc4)c3c2)o1 | Trypanosoma brucei | parasite growth | – | – | EC50 | 2000 nM |
| CC(=O)Oc1ccc(-n2c(/C=C/c3ccc([N+](=O)[O-])cc3)nc3ccccc3c2=O)cc1 | Enterococcus faecium | microbial growth, broth dilution | NCTC7171 | – | MIC | 32 µg/mL (≈ 74.9 µM) |
| CN1CCC(n2cnc(-c3ccc(F)cc3)c2-c2ccnc(Nc3ccccc3)n2)CC1 | Trypanosoma brucei | parasite growth | – | – | EC50 | 501 nM |
| COC(=O)Nc1cccc(-n2c(/C=C/c3ccc(C#N)cc3)nc3ccccc3c2=O)c1 | Enterococcus faecium | microbial growth, broth dilution | NCTC7171 | – | MIC | > 128 µg/mL |
